What was measured:
PC-12 = assay: Inhibition of SOD1 G93A mutant protein aggregation-mediated cytotoxicity in rat PC12 cells expressing yellow fluorescent protein assessed as increase in cell viability relative to radicicol; assay type: cell-based; design: concentration or dose not given beside the values
In short: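 PC12 cells expressing G93A SOD1-YFP; MG132 proteasome inhibition induces cytotoxic mutant SOD1 aggregates. Cell survival measured as protection read-out; efficacy expressed relative to radicicol positive control.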

[1] = Inhibition of SOD1 G93A mutant protein aggregation-mediated cytotoxicity in rat PC12 cells expressing yellow fluorescent protein assessed as increase in cell viability; assay type: cell-based; details: PC-12

SMILES	Efficacy (PC-12)	EC50 [1]
O=C1CC(=O)CC(c2ccc(F)cc2F)C1	100%	> 32000 nM
O=C1CC(=O)CC(c2c(Cl)cc(Cl)cc2Cl)C1	100%	7010 nM
Cc1cccc(C2CC(=O)CC(=O)C2)c1	100%	4810 nM
O=C1CC(=O)CC(CC(c2ccccc2)c2ccccc2)C1	100%	3430 nM
CC(C)(C)OC(=O)N1CCN(c2ccc(C3CC(=O)CC(=O)C3)cc2)CC1	100%	8290 nM
Cc1cccc(C2CC(=O)CC(=O)C2)c1C	100%	2390 nM
O=C1CC(=O)CC(COc2cc(C(F)(F)F)cc(C(F)(F)F)c2)C1	100%	700 nM
O=C1CC(=O)CC(c2ccc(Oc3cccc(Cl)c3)cc2)C1	100%	3600 nM
O=C1CC(=O)CC(c2cccc(-c3ccccc3)c2)C1	100%	1230 nM
O=C1CC(=O)CC(c2ccccc2Br)C1	100%	> 32000 nM
CCCCCc1ccc(C2CC(=O)CC(=O)C2)cc1	100%	2010 nM
CCn1c2ccccc2c2cc(C3CC(=O)CC(=O)C3)ccc21	100%	3090 nM
O=C1CC(=O)CC(c2cc(F)cc(F)c2)C1	100%	8200 nM
O=C1CC(=O)CC(c2ccccc2C(F)(F)F)C1	100%	3200 nM
O=C1CC(=O)CC(c2cc(-c3ccc(F)cc3)cc(-c3ccc(F)cc3)c2)C1	100%	3070 nM
O=C1CC(=O)CC(c2c(Cl)cccc2Cl)C1	100%	24300 nM
CCc1ccccc1C1CC(=O)CC(=O)C1	100%	3160 nM
O=C1CC(=O)CC(c2ccc(-c3cccc(Cl)c3)o2)C1	100%	2710 nM
CCCCc1ccc(C2CC(=O)CC(=O)C2)cc1	100%	2710 nM
O=C1CC(=O)CC(c2cccc(OC(F)(F)F)c2)C1	100%	2040 nM
O=C1CC(=O)CC(c2ccc(Cl)cc2Cl)C1	100%	4570 nM
O=C1CC(=O)CC(c2cc(-c3ccccc3)cc(C(F)(F)F)c2)C1	100%	730 nM
O=C1CC(=O)CC(c2ccc(Oc3ccc(F)cc3)cc2)C1	100%	2370 nM

SMILES	Efficacy (PC-12)	EC50 [1]
CC1(COc2ccccc2)CC(=O)CC(=O)C1	100%	6280 nM
Cc1cc(C)c(C2CC(=O)CC(=O)C2)c(C)c1	100%	> 32000 nM
O=C1CC(=O)CC(c2cccc(Oc3cc(Cl)cc(Cl)c3)c2)C1	100%	6660 nM
O=C1CC(=O)CC(c2cc(Cl)cc(Cl)c2)C1	100%	2350 nM
CCCc1ccc(C2CC(=O)CC(=O)C2)cc1	100%	2220 nM
O=C1CC(=O)CC(c2ccc(OCc3ccccc3)cc2)C1	100%	> 32000 nM
CSc1ccc(C2CC(=O)CC(=O)C2)cc1	100%	> 32000 nM
CC(C)(C)c1ccc(C2CC(=O)CC(=O)C2)cc1	100%	9930 nM
Cc1cc(C)cc(C2CC(=O)CC(=O)C2)c1	100%	2400 nM
O=C1CC(=O)CC(c2cccc(Br)c2)C1	100%	28700 nM
O=C1CC(=O)CC(c2ccc(OCCCc3ccccc3)cc2)C1	100%	1300 nM
O=C1CC(=O)CC(c2ccccc2F)C1	100%	> 32000 nM
O=C1CC(=O)CC(c2cccc(Cl)c2)C1	100%	6520 nM
CC(Oc1cc(Cl)cc(Cl)c1)C1CC(=O)CC(=O)C1 (racemic)	100%	1410 nM
O=C1CC(=O)CC(c2ccc(Oc3ccc(Cl)cc3)cc2)C1	100%	2880 nM
O=C1CC(=O)CC(c2ccoc2)C1	100%	> 32000 nM
O=C1CC(=O)CC(c2cc(-c3cccc(Cl)c3)cc(C(F)(F)F)c2)C1	100%	1560 nM
Cc1cc(C)cc(CC2CC(=O)CC(=O)C2)c1	100%	900 nM
CCc1ccc(C2CC(=O)CC(=O)C2)cc1	100%	2220 nM
O=C1CC(=O)CC(c2cccc(-c3cc(F)cc(F)c3)c2)C1	100%	1240 nM
O=C1CC(=O)CC(c2cc(Cl)cc(-c3ccccc3)c2)C1	100%	1100 nM
CC(C)c1cccc(C2CC(=O)CC(=O)C2)c1	100%	1580 nM
O=C1CC(=O)CC(COc2ccccc2)C1	100%	> 32000 nM

SMILES	Efficacy (PC-12)	EC50 [1]
O=C1CC(=O)CC(c2cc(-c3ccccc3)cc(-c3ccccc3)c2)C1	100%	2530 nM
O=C1CC(=O)CC([C@@H]2C[C@H]2c2ccccc2)C1	100%	2650 nM
O=C1CC(=O)CC(c2ccccc2Oc2ccc(F)cc2)C1	100%	1160 nM
CC1(COc2cc(C(F)(F)F)cc(C(F)(F)F)c2)CC(=O)CC(=O)C1	100%	700 nM
Cc1ccccc1C1CC(=O)CC(=O)C1	100%	3390 nM
O=C1CC(=O)CC([C@@H]2C[C@H]2c2cc(C(F)(F)F)cc(C(F)(F)F)c2)C1 (racemic)	100%	700 nM
Cc1cccc(C)c1C1CC(=O)CC(=O)C1	100%	2700 nM
O=C1CC(=O)CC(c2ccccc2Cl)C1	100%	> 32000 nM
O=C1CC(=O)CC(c2cccc(C(F)(F)F)c2)C1	100%	3330 nM
CCOc1cccc(C2CC(=O)CC(=O)C2)c1OCC	100%	3990 nM
O=C1CC(=O)CC(Cc2ccccc2)C1	100%	1820 nM
O=C1CC(=O)CC(c2ccc(C(F)(F)F)cc2C(F)(F)F)C1	100%	2560 nM
O=C1CC(=O)CC(c2ccc3ccccc3c2)C1	100%	6210 nM
O=C1CC(=O)CC(c2ccc(C(F)(F)F)cc2)C1	100%	8300 nM
O=C1CC(=O)CC(c2c(F)cccc2F)C1	100%	> 32000 nM
COc1cc(OC)cc(C2CC(=O)CC(=O)C2)c1	100%	5200 nM
O=C1CC(=O)CC(c2cccc(Oc3ccc(Cl)cc3)c2)C1	100%	2180 nM
O=C1CC(=O)CC(c2ccc(OCCOc3ccccc3)cc2)C1	100%	1560 nM
O=C1CC(=O)CC(c2cccc(-c3ccc(Cl)cc3)c2)C1	100%	3510 nM
CC(C)c1ccc(C2CC(=O)CC(=O)C2)cc1	100%	4090 nM
CCOc1ccc(C2CC(=O)CC(=O)C2)c(OCC)c1	100%	1490 nM
CC(c1ccccc1)C1CC(=O)CC(=O)C1 (racemic)	100%	5850 nM
O=C1CC(=O)CC(c2cccc(-c3cc(C(F)(F)F)cc(C(F)(F)F)c3)c2)C1	100%	2150 nM

From ChEMBL document CHEMBL1938301, “Cyclohexane 1,3-diones and their inhibition of mutant SOD1-dependent protein aggregation and toxicity in PC12 cells” (Bioorg Med Chem, 2012)
